# Apaf-1 inh: blocks human Apaf-1 apoptosome activity | O14727 | reconstituted apoptosome caspase-3 activity, DEVD-Rh110 fluorescence | inhibition, % at 20 µM | 330,000 compounds, 0.71% hits | AID 489030; active = inhibition of at least 40% at 20 µM
# Target sequence (O14727 whole entry, looked up): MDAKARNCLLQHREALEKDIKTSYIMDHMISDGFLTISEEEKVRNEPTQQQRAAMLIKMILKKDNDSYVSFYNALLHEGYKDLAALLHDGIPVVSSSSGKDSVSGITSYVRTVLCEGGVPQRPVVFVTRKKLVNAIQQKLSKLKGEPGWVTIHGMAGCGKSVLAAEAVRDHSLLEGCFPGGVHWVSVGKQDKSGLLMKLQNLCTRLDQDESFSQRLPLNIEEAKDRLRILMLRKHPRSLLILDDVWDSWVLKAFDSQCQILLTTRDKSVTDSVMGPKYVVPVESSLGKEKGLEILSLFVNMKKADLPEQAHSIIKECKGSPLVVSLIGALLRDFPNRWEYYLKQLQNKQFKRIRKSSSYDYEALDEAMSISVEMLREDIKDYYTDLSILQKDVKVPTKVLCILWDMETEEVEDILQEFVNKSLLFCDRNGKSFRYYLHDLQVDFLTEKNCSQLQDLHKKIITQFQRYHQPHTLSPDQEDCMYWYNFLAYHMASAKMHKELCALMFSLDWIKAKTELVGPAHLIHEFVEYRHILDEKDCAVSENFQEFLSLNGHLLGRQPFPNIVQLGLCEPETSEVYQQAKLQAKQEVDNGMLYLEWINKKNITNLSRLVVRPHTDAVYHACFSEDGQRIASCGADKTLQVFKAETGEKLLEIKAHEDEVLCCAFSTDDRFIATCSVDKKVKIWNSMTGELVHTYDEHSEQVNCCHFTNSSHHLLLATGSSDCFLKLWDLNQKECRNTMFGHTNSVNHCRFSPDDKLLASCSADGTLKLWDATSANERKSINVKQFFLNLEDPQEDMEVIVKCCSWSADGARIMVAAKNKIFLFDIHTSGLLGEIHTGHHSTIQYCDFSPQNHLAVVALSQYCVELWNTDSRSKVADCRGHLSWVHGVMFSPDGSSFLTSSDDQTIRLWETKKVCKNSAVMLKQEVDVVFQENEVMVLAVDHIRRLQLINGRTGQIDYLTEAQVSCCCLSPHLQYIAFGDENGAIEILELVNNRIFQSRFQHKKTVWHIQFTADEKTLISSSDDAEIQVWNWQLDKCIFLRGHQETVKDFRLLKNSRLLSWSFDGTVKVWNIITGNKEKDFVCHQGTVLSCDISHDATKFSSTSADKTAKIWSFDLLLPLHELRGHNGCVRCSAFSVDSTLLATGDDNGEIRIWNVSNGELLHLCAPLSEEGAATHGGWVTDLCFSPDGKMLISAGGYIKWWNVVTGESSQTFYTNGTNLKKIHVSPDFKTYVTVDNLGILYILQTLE
#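 Assay system – apoptosome proteins · Medium – Hepes buffer, pH 7.5 · Also added – cytochrome c with DEVD-Rh110 · Timing – 30 min compound preincubation, 50 min activation, room temperature · Detection – Rh110 fluorescence, excitation 480 nm, emission 540 nm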
# GSTO1 counter: counter-screen for RBBP9 inhibitors: inhibitors of human GSTO1; AID 1974; P78417; 300,000 compounds, 1.1% hits; inhibition, % at 5.96 µM; recombinant GSTO1, activity-based probe fluorescence polarization;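 active = inhibition above the campaign mean inhibition plus 3 SD, cut at about 35% in these data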
# TDP2 inh: TDP2 (human) inhibition, absorbance primary screen. O95551. recombinant TDP2, T5PNP hydrolysis, p-nitrophenol absorbance 415 nm. inhibition, % at 12.8 µM. 370,000 compounds, 0.34% hits;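 active = inhibition above the mean of all tested compounds plus 3 SD, set per campaign, cut at about 25% in these data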
#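 Assay system: recombinant human TDP2 / Reagent: T5PNP substrate at 5 mM, a TopII-DNA adduct mimic / Measured by: epi absorbance from released p-nitrophenol / Evaluation: % inhibition relative to enzyme-containing and enzyme-free wells / Control set: enzyme-free and DMSO wells / Replicates: each compound tested once, singlicate / Schedule: enzyme reaction with compound for 2 h at 37 °C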
# PP5 inh: PP5 (human) phosphatase inhibition. 320,000 compounds, 0.18% hits. inhibition, % at 6.7 µM. P53041. purified PP5c, OMFP substrate fluorescence. AID 1987;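 active = inhibition above the campaign's mean inhibition across all tested compounds plus 3 SD, cut at about 9.5% in these data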
# PP1 counter: PP1-alpha (human) inhibition in PP5 counter-screen | 320,000 compounds, 0.9% hits | inhibition, % at 6.7 µM | AID 2235 | purified PP1alpha, OMFP fluorescence | P62136;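 active = inhibition above the mean inhibition of all tested compounds plus 3 SD, computed separately for each screening campaign, cut at about 15% in these data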
# GSTO1 confirm: GSTO1 (human) inhibition, confirmation; shares compounds with GSTO1 counter; recombinant GSTO1, probe fluorescence polarization; inhibition, % at 5.96 µM; 2,400 compounds, 54% hits; AID 2176;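 active = inhibition above the primary screen's cutoff, its mean inhibition plus 3 SD, cut at about 35% in these data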;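 note: loss of polarization as inhibitors block binding of rhodamine sulfonate ester activity probe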
# PP1 confirm: human PP1 phosphatase inhibition, confirmation; shares compounds with PP1 counter; AID 2358; purified PP1alpha, OMFP substrate fluorescence; 1,900 compounds, 52% hits; inhibition, % at 6.7 µM;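 active = mean PP1 inhibition above a set limit taken from the earlier primary screen, cut at about 15% in these data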
# PP5 counter: PP5 phosphatase inhibition, counter-screen for PP1 inhibitors | shares compounds with PP1 counter | inhibition, % at 6.7 µM | 1,900 compounds, 4% hits | purified PP5c, OMFP fluorescence;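 active = mean PP5 inhibition over triplicate wells above about 9.5% taken from the earlier PP1 screen, limit read from the data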
# Apaf-1 inh conf2: confirmation of Apaf-1 inhibitors; shares compounds with Apaf-1 inh; reconstituted apoptosome, caspase-3 DEVD-Rh110 fluorescence; inhibition, % at 20 µM; 1,800 compounds, 25% hits;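 active = mean inhibition of at least 40% at 20 µM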
# Rh110 interf inh: Rh110 signal interference in Apaf-1 inhibitor counter-screen. shares compounds with Apaf-1 inh. Rh110 fluorescence interference, quenched caspase reaction. activation (fluorescence interference), % at 20 µM. 1,800 tested, under 10 active. AID 504615;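 active = signal rise of 40% or more at 20 µM, treated as a fluorescence artifact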
# Fluor interf inh: shows fluorescence interference in the Apaf-1 inhibitor assay format | 460 tested, under 10 active | IC50, µM | fluorescence interference counterscreen, Apaf-1 assay format | shares compounds with Apaf-1 inh; call rule not given here
# A number is an active result; n = inactive; x = not tested or not shown. Sampled rows, rich in hits. Any-hit rate of the full collection: about 2.1%.
SMILES,Apaf-1 inh,GSTO1 counter,TDP2 inh,PP5 inh,PP1 counter,GSTO1 confirm,Apaf-1 inh conf2,Rh110 interf inh,others
Oc1ccc(NCc2ccccc2OCc2ccccc2F)cc1,92,74,n,n,n,n,n,n,
CCCCCCSc1ccc(-c2nc3ccc(C)cn3c2NCCCC)cc1OC,x,x,n,x,x,x,x,x,
Cc1ccc(S(=O)(=O)N2C3CCCCC3O[C@H]2CC(=O)c2cccs2)cc1 (some centres undefined),x,x,n,x,x,x,x,x,
CN(c1ccccc1)S(=O)(=O)c1ccc(NC(=O)c2ccccc2)cc1,n,n,n,n,n,x,x,x,
CCN1C(=O)c2cccc3c(Cl)ccc(c23)C1=O,n,n,n,n,n,x,x,x,
CCC(C)c1ccc(NC(=O)CSc2nnc(-c3cccc(C)c3)n2C)cc1 (centres undefined),x,x,n,x,x,x,x,x,
CC1(C)N([O-])c2cc([N+](=O)[O-])ccc2[N+]1=O,66,82,n,n,n,42,70,n,Fluor interf inh=n
CCc1ccc(CNc2ccc(O)cc2)cc1,96,86,x,n,n,n,41,n,Fluor interf inh=n
Cc1[nH]n(-c2ccccc2)c(=O)c1C(c1cccc([N+](=O)[O-])c1)c1c(C)[nH]n(-c2ccccc2)c1=O,64,52,90,n,n,n,n,n,
Nc1nnc2c(n1)CCCC2,83,67,n,n,n,n,72,n,Fluor interf inh=n
O=C(N[C@H]1C[C@@H]2O[C@@H](CO)CC[C@@H]2O[C@@H]1CCc1ccc(-c2cccnc2)cc1)c1cccc(F)c1,x,x,n,x,x,x,x,x,
O=C(CCC(=O)OCC(=O)c1ccc(C(F)(F)F)cc1)OCC(=O)c1ccc(C(F)(F)F)cc1,n,n,n,n,n,x,x,x,
O=C(N/N=C\c1ccc(-c2ccccc2[N+](=O)[O-])o1)C1COc2ccccc2O1 (centres undefined),79,66,n,n,n,47,n,n,
CCOC(=O)[C@@]12CCCC=C1N(CCc1ccc(Cl)cc1)C(=O)[C@H]2CC(=O)N1CCSCC1,x,x,n,x,x,x,x,x,
O=C(Nc1cccnc1)c1cc(-c2cccc(Br)c2)nc2ccccc12,n,n,n,n,n,x,x,x,
CC(=O)c1ccc(NC(=O)c2ccc(NC(=O)c3ccco3)cc2)cc1,n,n,x,n,n,x,x,x,
O=C(Nc1cccc(C(F)(F)F)c1)c1ccc2nc(-c3ccco3)c(-c3ccco3)nc2c1,66,50,n,n,32,n,44,n,PP1 confirm=n;PP5 counter=n;Fluor interf inh=n
COCCNC(=O)c1c(N)n(CCC2=CCCCC2)c2nc3ccccc3nc12,63,42,n,n,n,n,n,n,
Cc1[nH]n(-c2ccccc2)c(=O)c1C(C[N+](=O)[O-])c1ccc(Br)cc1 (centres undefined),87,45,n,n,n,n,96,n,Fluor interf inh=n
COc1cc(-c2cc(-c3ccc(O)cc3)nc(N)c2C#N)ccc1O,n,n,n,n,n,x,x,x,
O=C1NC(=S)SC1=Cc1ccccc1Cl,x,x,n,x,x,x,x,x,
CCN(CC)c1ccc(N=Cc2ccc([N+](=O)[O-])o2)cc1,56,73,n,n,n,n,n,n,
C[C@H]1[C@@H](NC(=O)c2ccc(C(F)(F)F)cc2)CC[C@@]23CCCN2C(=O)CCC[C@@H]13,x,x,n,x,x,x,x,x,
Cc1ccc(NC(=O)Cn2nnc(-c3ccccc3F)n2)cc1C,x,x,n,x,x,x,x,x,
CCCCC[n+]1ccn(C2=C([O-])c3ccccc3C(=O)/C2=N\S(=O)(=O)c2ccc(Cl)cc2)c1,70,66,n,n,n,n,54,n,Fluor interf inh=n
